Results as given in ChEMBL document CHEMBL3739352, “Anticonvulsant activity, crystal structures, and preliminary safety evaluation of N-trans-cinnamoyl derivatives of selected (un)modified aminoalkanols” (Eur J Med Chem, 2016).
Active and inactive are the calls of the source. No cut-off for these calls is given here.

How the values were obtained:
Rattus norvegicus [1] = assay: Neurotoxicity in Sprague-Dawley rat at 30 mg/kg, po after 0.25 hrs; format: toxicity, organism-based; details: in vivo
Outline: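 Sprague-Dawley rats were given 30 mg/kg orally in 0.5% methylcellulose. Neurotoxicity was checked at 0.25, 0.5, 1.0, 2.0 and 4 h after dosing. Results are given as number of rats showing neurotoxicity/number tested.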

Rattus norvegicus [2] = assay: Anticonvulsant activity in Sprague-Dawley rat assessed as protection against maximal electroshock-induced seizures at 30 mg/kg, po after 2 hrs; format: functional, organism-based
Outline: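 Sprague-Dawley rats were given 30 mg/kg p.o. in 0.5% methylcellulose. Maximal electroshock was applied at 0.25, 0.5, 1.0, 2.0 and 4 h after dosing. Results are reported as number of rats protected / number tested.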

Mus musculus [3] = assay: Neurotoxicity in albino Carworth Farms No.1 mouse at 100 mg/kg, ip after 0.5 hrs by rotarod test; format: toxicity, organism-based; details: in vivo
Outline: (§1)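 Mice (albino Carworth Farms No.1) were dosed i.p. at 30, 100 or 300 mg/kg in 0.5% methylcellulose. They were tested 0.5 and 4 h later on a 1-inch knurled rod rotating at 6 rpm. Neurotoxicity was scored if a mouse could not stay on the rod for at least 1 min in each of three trials. Results are given as animals toxic/animals tested, with deaths noted.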

Mus musculus [4] = assay: Anticonvulsant activity in albino Carworth Farms No.1 mouse assessed as protection against subcutaneous dosed pentetrazol-induced seizures at 30 mg/kg, ip after 4 hrs; format: functional, organism-based
Outline: (§2)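 Mouse i.p. screen in Carworth Farms No.1 albino mice at 30, 100 or 300 mg/kg in 0.5% methylcellulose. Testing was at 0.5 and 4 h after injection, by maximal electroshock or by subcutaneous pentetrazol challenge. Scoring was number protected / number used.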

Mus musculus [5] = assay: Anticonvulsant activity in albino Carworth Farms No.1 mouse assessed as protection against maximal electroshock-induced seizures at 100 mg/kg, ip after 4 hrs; format: functional, organism-based; outline: as §2
Mus musculus [6] = assay: Anticonvulsant activity in albino Carworth Farms No.1 mouse assessed as protection against maximal electroshock-induced seizures at 100 mg/kg, ip after 0.5 hrs; format: functional, organism-based; outline: as §2
Salmonella typhimurium [7] = assay: Mutagenicity in Salmonella typhimurium TA98 assessed as number of revertants at 500 ug/plate by Ames test (reference value: 23 +/- 3); format: toxicity, organism-based; details: salmonella enterica subsp. enterica serovar typhimurium
Salmonella typhimurium [8] = assay: Mutagenicity in Salmonella typhimurium TA100 assessed as mutagenic index at 100 ug/plate by Ames test; format: toxicity, organism-based; details: salmonella enterica subsp. enterica serovar typhimurium
Outline: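 Ames preincubation test. Strain culture was grown 12 h at 37 °C in nutrient broth, then mixed with compound in DMSO (final 4, 20, 100, 500, 1000 per plate) and buffer in top agar with trace histidine. This was plated on glucose minimal agar for 48 h at 37 °C. Mutagenic index = revertants with compound / DMSO control revertants, from three independent repeats.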

Salmonella typhimurium [9] = assay: Mutagenicity in Salmonella typhimurium TA1535 assessed as assessed as mutagenic index at 500 ug/plate by Ames test; format: toxicity, organism-based; details: salmonella enterica subsp. enterica serovar typhimurium
Salmonella typhimurium [10] = assay: Mutagenicity in Salmonella typhimurium TA98 assessed as mutagenic index at 4 ug/plate by Ames test; format: toxicity, organism-based; details: salmonella enterica subsp. enterica serovar typhimurium
Salmonella typhimurium [11] = assay: Mutagenicity in Salmonella typhimurium TA98 assessed as mutagenic index at 1000 ug/plate by Ames test; format: toxicity, organism-based; details: salmonella enterica subsp. enterica serovar typhimurium
Mus musculus [12] = assay: Neurotoxicity in albino Carworth Farms No.1 mouse at 30 mg/kg, ip after 4 hrs by rotarod test; format: toxicity, organism-based; details: in vivo; outline: as §1
[13] = Lipophilicity of the compound using 95% methanol in water at 1 mg/ml by RT-TLC analysis; format: physicochemical; details: buffer
Outline: (§3)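 Reversed-phase TLC with a methanol–water mobile phase at the stated methanol content (v/v). Compounds were spotted from 1 mg/mL methanol solutions after 1 h chamber saturation and located under UV light. Rf was measured and RM = log(1/Rf − 1) calculated.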

[14] = Lipophilicity of the compound using 90% methanol in water at 1 mg/ml by RT-TLC analysis; format: physicochemical; details: buffer; outline: as §3
Salmonella typhimurium [15] = assay: Mutagenicity in Salmonella typhimurium TA98 assessed as number of revertants at 100 ug/plate by Ames test (reference value: 23 +/- 3); format: toxicity, organism-based; details: salmonella enterica subsp. enterica serovar typhimurium
Salmonella typhimurium [16] = assay: Mutagenicity in Salmonella typhimurium TA1535 assessed as number of revertants at 100 ug/plate by Ames test (reference value: 10 +/- 3); format: toxicity, organism-based; details: salmonella enterica subsp. enterica serovar typhimurium
Salmonella typhimurium [17] = assay: Mutagenicity in Salmonella typhimurium TA1535 assessed as number of revertants at 20 ug/plate by Ames test (reference value: 10 +/- 3); format: toxicity, organism-based; details: salmonella enterica subsp. enterica serovar typhimurium
Salmonella typhimurium [18] = assay: Mutagenicity in Salmonella typhimurium TA1535 assessed as number of revertants at 4 ug/plate by Ames test (reference value: 10 +/- 3); format: toxicity, organism-based; details: salmonella enterica subsp. enterica serovar typhimurium
Salmonella typhimurium [19] = assay: Mutagenicity in Salmonella typhimurium TA100 assessed as number of revertants at 20 ug/plate by Ames test (reference value: 77 +/-4); format: toxicity, organism-based; details: salmonella enterica subsp. enterica serovar typhimurium
Outline: (§4)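 Salmonella TA100 preincubation Ames assay: overnight-type 12 h broth culture at 37 °C, compound in DMSO at final 4–1000 per plate, top agar with trace histidine, glucose minimal agar, 48 h at 37 °C. Revertant colonies per plate were counted, with a DMSO negative control and a sodium azide positive control. Three independent repetitions were run.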

Salmonella typhimurium [20] = assay: Mutagenicity in Salmonella typhimurium TA100 assessed as number of revertants at 4 ug/plate by Ames test (reference value: 77 +/-4); format: toxicity, organism-based; details: salmonella enterica subsp. enterica serovar typhimurium; outline: as §4
Mus musculus [21] = assay: Anticonvulsant activity in albino Carworth Farms No.1 mouse assessed as protection against 6-Hz electroshock-induced seizures at 100 mg/kg, ip after 4 hrs; format: functional, organism-based
Outline: (§5)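 Carworth Farms No.1 albino mice were dosed i.p. at 100 mg/kg (0.5% methylcellulose solution or suspension). 6-Hz seizures were induced at 32 mA at 0.25, 0.5, 1.0, 2.0 and 4 h after injection. Results are given as animals protected / animals tested.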

Mus musculus [22] = assay: Anticonvulsant activity in albino Carworth Farms No.1 mouse assessed as protection against 6-Hz electroshock-induced seizures at 100 mg/kg, ip after 1 hr; format: functional, organism-based; outline: as §5
Mus musculus [23] = assay: Anticonvulsant activity in albino Carworth Farms No.1 mouse assessed as protection against 6-Hz electroshock-induced seizures at 100 mg/kg, ip after 0.25 hrs; format: functional, organism-based; outline: as §5
Mus musculus [24] = assay: Neurotoxicity in albino Carworth Farms No.1 mouse at 300 mg/kg, ip after 0.5 hrs by rotarod test; format: toxicity, organism-based; details: in vivo; outline: as §1
Mus musculus [25] = assay: Anticonvulsant activity in albino Carworth Farms No.1 mouse assessed as protection against subcutaneous dosed pentetrazol-induced seizures at 300 mg/kg, ip after 4 hrs; format: functional, organism-based; outline: as §2
[26] = Hepatotoxicity against human HepG2 cells assessed as cell viability at 25 uM after 24 hrs by MTT assay relative to control; format: toxicity, cell-based; details: read-out: Activity
Outline: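 HepG2 cells (EMEM, 10% FBS, 37 °C, 5% CO₂) were seeded at 1 × 10⁴ per well and cultured overnight. They were then exposed to increasing compound concentrations for 24 h. MTT reagent was added for 3 h and formazan crystals dissolved before reading. Data are mean ± SD of at least three independent experiments, relative to untreated control.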

[27] = Protection index, ratio of TD50 for neurotoxicity in po dosed Sprague-Dawley rat to ED50 for anticonvulsant activity in po dosed Sprague-Dawley rat assessed as maximal electroshock-induced seizures; format: toxicity, organism-based; details: in vivo
in vitro = details: human, HepG2 cells

Rm [13] | Rm [14] | SMILES | Activity (Mus musculus [3]) | Activity (Mus musculus [4]) | Activity (Mus musculus [5]) | Activity (Mus musculus [6]) | Activity (Salmonella typhimurium [7]) | Activity_index (Salmonella typhimurium [8]) | Activity_index (Salmonella typhimurium [9]) | Activity_index (Salmonella typhimurium [10]) | Activity_index (Salmonella typhimurium [11]) | Activity (Mus musculus [12]) | Activity (Salmonella typhimurium [15]) | Activity (Salmonella typhimurium [16]) | Activity (Salmonella typhimurium [17]) | Activity (Salmonella typhimurium [18]) | Activity (Salmonella typhimurium [19]) | Activity (Salmonella typhimurium [20]) | Activity (Mus musculus [24]) | Activity (Mus musculus [25]) | further results
-0.6 | -0.48 | O=C(/C=C/c1ccccc1)N1CCC(O)CC1 | Non-toxic | inactive | inactive | Active | 22 | 1 | 0.8 | 1 | 0.9 | Non-toxic | 17 | 9 | 6 | 5 | 68 | 70 | – | – | Activity (Rattus norvegicus [1]): Non-toxic; Activity (Rattus norvegicus [2]): inactive
-0.69 | -0.58 | CC(O)CNC(=O)/C=C/c1ccccc1 (racemic) | Non-toxic | inactive | inactive | inactive | 21 | 0.9 | 1.4 | 1.1 | 1 | Non-toxic | 21 | 12 | 13 | 12 | 70 | 68 | Non-toxic | inactive | Activity (Rattus norvegicus [1]): Non-toxic; Activity (Rattus norvegicus [2]): inactive; Activity (Mus musculus [21]): inactive; Activity (Mus musculus [22]): Active; Activity (Mus musculus [23]): Active; viability at 24 h, 25 µM [26]: 92.5%; selectivity ratio [27]: > 11; viability at 24 h, 50 µM (in vitro): 98%
-0.66 | -0.52 | CCC(O)CNC(=O)/C=C/c1ccccc1 (racemic) | Non-toxic | inactive | inactive | inactive | 17 | 0.8 | 0.7 | 0.9 | 1.1 | Non-toxic | 21 | 5 | 14 | 9 | 64 | 60 | Non-toxic | inactive | Activity (Rattus norvegicus [1]): Non-toxic; Activity (Rattus norvegicus [2]): inactive; Activity (Mus musculus [21]): inactive; Activity (Mus musculus [22]): inactive; Activity (Mus musculus [23]): Active; viability at 24 h, 25 µM [26]: 91.2%; selectivity ratio [27]: > 12.1; viability at 24 h, 50 µM (in vitro): 92%
-0.52 | -0.43 | O=C(/C=C/c1ccccc1)N[C@H]1CCCC[C@@H]1O (racemic) | Toxic | inactive | inactive | Active | 19 | 0.9 | 0.7 | 1 | 0.8 | Non-toxic | 20 | 6 | 14 | 5 | 79 | 71 | Toxic | inactive | –
-0.66 | -0.55 | CCC(CO)NC(=O)/C=C/c1ccccc1 (racemic) | Non-toxic | inactive | inactive | inactive | 21 | 0.8 | 1.3 | 0.9 | 0.8 | Non-toxic | 22 | 14 | 5 | 11 | 62 | 68 | Non-toxic | inactive | –
-0.63 | -0.45 | CC(C)C(CO)NC(=O)/C=C/c1ccccc1 (racemic) | Non-toxic | inactive | inactive | inactive | 16 | 1 | 0.7 | 0.9 | 0.7 | Non-toxic | 19 | 6 | 6 | 5 | 75 | 83 | Non-toxic | inactive | Activity (Rattus norvegicus [1]): Non-toxic; Activity (Rattus norvegicus [2]): inactive; Activity (Mus musculus [21]): inactive; Activity (Mus musculus [22]): inactive; Activity (Mus musculus [23]): Active; viability at 24 h, 25 µM [26]: 95.7%; viability at 24 h, 50 µM (in vitro): 93%
-0.69 | -0.6 | CC(CO)NC(=O)/C=C/c1ccccc1 (racemic) | Non-toxic | inactive | inactive | Active | 24 | 0.9 | 0.8 | 0.9 | 0.8 | Non-toxic | 21 | 5 | 6 | 15 | 62 | 67 | Non-toxic | inactive | Activity (Rattus norvegicus [1]): Non-toxic; Activity (Rattus norvegicus [2]): inactive; Activity (Mus musculus [21]): inactive; Activity (Mus musculus [22]): inactive; viability at 24 h, 25 µM [26]: 96.6%; selectivity ratio [27]: > 8.1; viability at 24 h, 50 µM (in vitro): 96%
